Data: PMC4269301 (International journal of peptide research and therapeutics, 2014)
Square brackets hold non-standard residues; d marks the D form. Ends that are not written are not given here. Nle = CCCC[C@H](N)C(=O)O

What was measured:
GRK5 [1] = target: T1, GRK5 (Homo sapiens, UniProt P34947); test: GRK5 phosphorylation of light-activated rhodopsin; assay type: biochemical; conditions: for Inhibition of GRK5 phosphorylation of rhodopsin: peptides 10, 30 and 100 μM, four or more experiments in duplicate; for % Inhibition (100 μM) of GRK5 phosphorylation of rhodopsin: 100 μM peptide, 0.5 μM light-activated rhodopsin, 100 μM ATP, 5 min
T1 sequence (P34947 whole entry): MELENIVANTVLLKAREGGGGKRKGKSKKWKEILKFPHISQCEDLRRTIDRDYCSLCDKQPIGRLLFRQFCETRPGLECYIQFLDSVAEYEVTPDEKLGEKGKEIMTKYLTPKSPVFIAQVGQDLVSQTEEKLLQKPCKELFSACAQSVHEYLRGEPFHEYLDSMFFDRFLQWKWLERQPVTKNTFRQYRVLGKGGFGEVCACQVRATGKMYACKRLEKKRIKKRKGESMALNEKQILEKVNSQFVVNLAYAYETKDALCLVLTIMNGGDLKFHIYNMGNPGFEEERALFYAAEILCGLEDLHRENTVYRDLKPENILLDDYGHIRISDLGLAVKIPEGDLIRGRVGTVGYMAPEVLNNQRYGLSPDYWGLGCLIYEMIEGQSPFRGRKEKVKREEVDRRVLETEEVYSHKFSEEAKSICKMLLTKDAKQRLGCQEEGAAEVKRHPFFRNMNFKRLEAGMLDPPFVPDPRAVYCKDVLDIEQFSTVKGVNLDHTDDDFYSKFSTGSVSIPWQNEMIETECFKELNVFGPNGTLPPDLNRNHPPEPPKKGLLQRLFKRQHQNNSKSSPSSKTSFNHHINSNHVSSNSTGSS

GRK2 [2] = target: T2, GRK2 (Homo sapiens, UniProt P25098, S670A); test: GRK2 phosphorylation of light-activated rhodopsin; assay type: biochemical; conditions: peptides 10, 30 and 100 μM; four or more experiments in duplicate
T2 sequence (P25098 1-689 S670A): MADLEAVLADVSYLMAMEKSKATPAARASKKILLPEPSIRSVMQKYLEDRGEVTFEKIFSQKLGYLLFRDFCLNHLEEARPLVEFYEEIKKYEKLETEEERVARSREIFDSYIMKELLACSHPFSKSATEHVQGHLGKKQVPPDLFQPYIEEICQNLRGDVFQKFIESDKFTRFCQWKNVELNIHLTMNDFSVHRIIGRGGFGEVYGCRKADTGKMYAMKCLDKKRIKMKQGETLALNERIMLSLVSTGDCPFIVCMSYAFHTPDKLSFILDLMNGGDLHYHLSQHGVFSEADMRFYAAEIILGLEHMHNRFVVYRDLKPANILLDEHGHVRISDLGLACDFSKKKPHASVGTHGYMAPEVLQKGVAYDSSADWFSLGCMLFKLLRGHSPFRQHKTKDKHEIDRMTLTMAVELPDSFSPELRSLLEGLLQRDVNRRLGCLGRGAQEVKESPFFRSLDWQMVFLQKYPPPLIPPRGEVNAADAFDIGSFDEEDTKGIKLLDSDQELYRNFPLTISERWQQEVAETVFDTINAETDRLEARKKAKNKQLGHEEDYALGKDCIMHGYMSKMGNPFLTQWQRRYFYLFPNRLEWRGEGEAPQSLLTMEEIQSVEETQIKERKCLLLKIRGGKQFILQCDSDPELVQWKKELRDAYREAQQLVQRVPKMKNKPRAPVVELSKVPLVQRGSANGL
Procedure, shortened: (§1)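 Light-activated (475 nm, 30 s) rhodopsin, 0.5 μM, from urea-stripped bovine ROS. Kinase was purified GRK2 (His₆, S670A, Sf9/baculovirus, Ni-IMAC) or N-terminal His₆ full-length human GRK6, at 10–100 nM. Buffer: 20 mM Tris pH 7.5, 10 mM MgCl₂, 1 mM EDTA, 100 μM [γ³²P]ATP; peptides in DMSO (2–4 %). Ran 5 min, then SDS-PAGE and autoradiography. ≥4 experiments in duplicate, % of control.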

GRK6 = GRK6 phosphorylation of light-activated rhodopsin; assay type: biochemical, human; conditions: peptides 10, 30 and 100 μM; four or more experiments in duplicate
Procedure, shortened: as §1

GRK7 = target: T3, GRK7 (Homo sapiens, UniProt Q8WTQ7); test: GRK7 phosphorylation of light-activated rhodopsin; assay type: biochemical; conditions: for Inhibition of GRK7 phosphorylation of rhodopsin: peptides 10, 30 and 100 μM, four or more experiments in duplicate
T3 sequence (Q8WTQ7 1-553): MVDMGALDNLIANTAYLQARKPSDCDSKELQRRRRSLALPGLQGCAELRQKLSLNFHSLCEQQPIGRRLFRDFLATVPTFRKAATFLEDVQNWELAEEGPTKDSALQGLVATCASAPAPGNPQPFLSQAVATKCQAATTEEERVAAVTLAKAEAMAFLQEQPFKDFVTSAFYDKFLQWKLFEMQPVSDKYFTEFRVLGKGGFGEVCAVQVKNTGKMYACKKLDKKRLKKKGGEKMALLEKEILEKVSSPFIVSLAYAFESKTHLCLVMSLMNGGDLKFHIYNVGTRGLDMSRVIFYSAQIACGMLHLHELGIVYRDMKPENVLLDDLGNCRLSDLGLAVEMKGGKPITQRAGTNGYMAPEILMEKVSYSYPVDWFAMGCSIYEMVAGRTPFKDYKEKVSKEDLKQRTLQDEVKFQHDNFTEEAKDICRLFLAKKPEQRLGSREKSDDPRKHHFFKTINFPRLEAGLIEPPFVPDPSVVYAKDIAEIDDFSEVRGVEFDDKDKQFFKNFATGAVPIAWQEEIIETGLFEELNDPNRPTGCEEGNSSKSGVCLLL
Procedure, shortened: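 Substrate is urea-stripped bovine rod outer segment rhodopsin (0.5 μM in reaction buffer; 0.5–4 μM per legend), light-activated at 475 nm for 30 s. Peptides are dissolved in DMSO (2–4% final) and quantified by A280. Results are normalised to the no-peptide control as mean ± SEM.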

GRK2 [3] = target: T2, GRK2; test: GRK2 phosphorylation of tubulin; assay type: biochemical
Procedure, shortened: (§2)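 Bovine brain tubulin 500 nM with 100 nM GRK2 (His₆, S670A, Sf9-expressed) or human His₆-GRK5; 20 mM Tris pH 7.5, 1 mM EDTA, 10 mM MgCl₂, 5 μM DTT, 100 μM [γ³²P]ATP; 60 min, 30 °C. 12 % SDS-PAGE; ³²P-tubulin counted from excised bands or by autoradiogram densitometry. Mean ± SEM, ≥4 experiments in duplicate, % of control; one-way ANOVA.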

GRK5 [4] = target: T1, GRK5; test: GRK5 phosphorylation of tubulin; assay type: biochemical
Procedure, shortened: as §2

[5] = target: Human His6-tagged GRK5 (human) (UniProt P34947)
Sequence of Human His6-tagged GRK5 (human) (P34947 whole entry): as the sequence (P34947 whole entry) above

[6] = target: light-activated rhodopsin in urea-stripped bovine rod outer segments (bovine) (UniProt P02699)
Sequence of light-activated rhodopsin in urea-stripped bovine rod outer segments (bovine) (P02699 whole entry): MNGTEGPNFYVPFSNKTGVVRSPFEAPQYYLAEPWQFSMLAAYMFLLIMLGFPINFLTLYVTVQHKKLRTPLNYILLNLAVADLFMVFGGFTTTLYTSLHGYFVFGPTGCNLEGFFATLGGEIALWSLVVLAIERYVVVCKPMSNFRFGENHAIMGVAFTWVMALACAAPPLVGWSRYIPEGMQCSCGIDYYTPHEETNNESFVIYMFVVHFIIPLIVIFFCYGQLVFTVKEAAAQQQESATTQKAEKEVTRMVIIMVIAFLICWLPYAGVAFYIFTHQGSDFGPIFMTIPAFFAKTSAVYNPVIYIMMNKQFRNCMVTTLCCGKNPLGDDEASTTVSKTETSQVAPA

[7] = target: Human His6-tagged GRK5 (human) (UniProt P34947); remark: listed apart in the source

Question: With Ac-PIGRLLFRQFC-NH2 [α3] as the molecule, how does the “Inhibition of GRK5 phosphorylation of rhodopsin” value (GRK5 [1]) read?
Answer: inhibited

Question: And the “Inhibition of GRK2 phosphorylation of rhodopsin” value (GRK2 [2])?
Answer: inhibited

Question: And the “Inhibition of GRK6 phosphorylation of rhodopsin” value (GRK6)?
Answer: little activity

Question: And the “Inhibition of GRK7 phosphorylation of rhodopsin” value (GRK7)?
Answer: inhibited

Question: And the IC50 (GRK2 [3])?
Answer: ~30 µM

Question: What about the “% inhibition of GRK2 phosphorylation of tubulin” value (GRK2 [3]; 100 μM peptide, 0.5 μM tubulin, 100 nM GRK2, 60 min, 30 °C) of the same molecule?
Answer: 60–80%

Question: What about the IC50 (GRK5 [4]) of the same molecule?
Answer: ~30 µM

Question: What about the “% inhibition of GRK5 phosphorylation of tubulin” value (GRK5 [4]; 100 μM peptide, 0.5 μM tubulin, 100 nM GRK5, 60 min, 30 °C) of the same molecule?
Answer: 60–80%

Question: For “Ac-S[Nle]AFDRFLQWKWLER-NH2 [Peptide F166A]”, which “% Inhibition (100 μM) of GRK5 phosphorylation of rhodopsin” value (“% Inhibition (100 μM)” below) (GRK5 [1]) is on record?
Answer: 42%

Question: With “Ac-S[Nle]FFDRFLQAKWLER-NH2 [Peptide W173A]” as the molecule, how does the “% Inhibition (100 μM)” value (GRK5 [1]) read?
Answer: ~26%

Question: For Ac-S[Nle]FFDRFLQWK-NH2 [Peptide T4], which “% Inhibition (100 μM)” value (GRK5 [1]) is on record?
Answer: 72%

Question: “Ac-S[Nle]FFDRFLQWKWAER-NH2 [Peptide L176A]” was tested. Which “% Inhibition (100 μM)” value (GRK5 [1]) did it give?
Answer: 74%

Question: Which results are given for MELENIVANTVLLKAR-NH2 [N-Ter]?
Answer: IC50 (GRK5 [1]): 5 to 10 µM; Inhibition of GRK5 phosphorylation of rhodopsin (GRK5 [1]): reasonably potent inhibitor; Inhibition of GRK2 phosphorylation of rhodopsin (GRK2 [2]): less potent inhibitor; Inhibition of GRK6 phosphorylation of rhodopsin (GRK6): less potent inhibitor; IC50 (GRK7): 5 to 10 µM; Inhibition of GRK7 phosphorylation of rhodopsin (GRK7): reasonably potent inhibitor; Effect on GRK2 phosphorylation of tubulin, basal activity (GRK2 [3]; 0.5 μM tubulin, 60 min, 30 °C): no significant effect; Effect on GRK5 phosphorylation of tubulin, basal activity (GRK5 [4]; 0.5 μM tubulin, 60 min, 30 °C): no significant effect

Question: Which GRK5 phosphorylation of light-activated rhodopsin: IC50 of inhibition [5] does the source give for α9 (164–178) peptide of GRK5 here?
Answer: 15.9 µM

B1: Gα transducin C-tail peptide TCT (340–350) K341L (peptide)
peptide: Ac-ILENLKDCGLF-NH2
Question: For B1, which GRK5 phosphorylation of light-activated rhodopsin: IC50 of inhibition [6] is on record?
Answer: 10 µM

B2: α3 (61–71) peptide of GRK5 (peptide)
peptide: Ac-PIGRLLFRQFC-NH2
Question: B2 was tested. Which GRK5 phosphorylation of tubulin: IC50 of inhibition [7] did it give?
Answer: 30 µM
